pIC50: −log10 of the molar value. Calls of active or inactive are those of the source. The calls are words filed in the database; no cut-off is given here.
Tests used:
A2780S [1] = test: Antiproliferative activity against human A2780S cells after 48 hrs by MTT assay; format: functional, cell-based
Procedure, shortened: (§1)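 Cells seeded at 3×10³/well and grown 24 h, then exposed 48 h to six final concentrations, twofold steps down from 30. MTT (5 mg/mL) was added for 2–4 h at 37 °C. Supernatant was removed, formazan dissolved in DMSO, and OD read at 570 nm. Results are given as IC50, or as percent inhibition where IC50 exceeds the top concentration. At least three runs.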

NCI-H1299 = test: Antiproliferative activity against human NCI-H1299 cells after 48 hrs by MTT assay; format: functional, cell-based; details: NCI-H1299, 48 h; procedure, shortened: as §1
BGC-823 = test: Antiproliferative activity against human BGC823 cells after 48 hrs by MTT assay; format: functional, cell-based; details: BGC-823, 48 h; procedure, shortened: as §1
CT26 = test: Antiproliferative activity against mouse CT26 cells after 48 hrs by MTT assay; format: functional, cell-based; details: CT26, 48 h; procedure, shortened: as §1
HCT-116 [2] = test: Antiproliferative activity against human HCT116 cells after 48 hrs by MTT assay; format: functional, cell-based; details: HCT-116, 48 h; procedure, shortened: as §1
HCT-116 [3] = test: Cell cycle arrest in human HCT116 cells assessed as accumulation at G1 phase at 7.5 uM after 24 hrs by propidium iodide staining-based flow cytometric method (reference value: 43.79%); format: functional
HCT-116 [4] = test: Cell cycle arrest in human HCT116 cells assessed as accumulation at G1 phase at 7.5 uM after 48 hrs by propidium iodide staining-based flow cytometric method (reference value: 40.75%); format: functional
HCT-116 [5] = test: Cell cycle arrest in human HCT116 cells assessed as accumulation at G2 phase at 7.5 uM after 48 hrs by propidium iodide staining-based flow cytometric method (reference value: 31.27%); format: functional
HCT-116 [6] = test: Cell cycle arrest in human HCT116 cells assessed as accumulation at G1 phase at 10 uM after 48 hrs by propidium iodide staining-based flow cytometric method (reference value: 40.75%); format: functional
HCT-116 [7] = test: Induction of apoptosis in human HCT116 cells assessed as nuclear condensation at 7.5 to 12.5 uM after 24 hrs by Hoechst 33342 staining-based fluorescence microscopic method; format: functional, cell-based
Procedure, shortened: (§2)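 HCT116 cells (1×10⁵/well) cultured 24 h, then exposed to 0, 7.5, 10 or 12.5 μM (final) for 24 h. Rinsed in PBS, fixed in 75% ethanol and checked by inverted microscopy. Then stained with Hoechst 33342 (2 μg/mL in PBS) and scored for apoptotic nuclear morphology under fluorescence microscopy.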

HCT-116 [8] = test: Induction of apoptosis in human HCT116 cells assessed as nuclear fragmentation at 7.5 to 12.5 uM after 24 hrs by Hoechst 33342 staining-based fluorescence microscopic method; format: functional, cell-based; procedure, shortened: as §2
HCT-116 [9] = test: Cell cycle arrest in human HCT116 cells assessed as accumulation at sub G1 phase at 12.5 uM after 24 hrs by propidium iodide staining-based flow cytometric method (reference value: 1.73%); format: functional
HCT-116 [10] = test: Cell cycle arrest in human HCT116 cells assessed as accumulation at sub G1 phase at 10 uM after 48 hrs by propidium iodide staining-based flow cytometric method (reference value: 0.86%); format: functional
HCT-116 [11] = test: Induction of apoptosis in human HCT116 cells assessed as late apoptotic cells at 7.5 uM after 24 hrs by annexin V-FITC/propidium iodide staining-based flow cytometric method (reference value: 2.77%); format: functional
HCT-116 [12] = test: Induction of apoptosis in human HCT116 cells assessed as viable cells at 7.5 uM after 24 hrs by annexin V-FITC/propidium iodide staining-based flow cytometric method (reference value: 93.48%); format: functional; details: HCT-116, 24 h, read-out: Activity
Procedure, shortened: (§3)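 HCT116 cells seeded at 1×10⁶ cells/mL in 6-well plates for 24 h, then exposed to 0, 7.5, 10 or 12.5 μM for a further 24 h or 48 h. Cells washed twice in PBS, then stained with Annexin V-FITC plus PI (100 μg/mL stock) in binding buffer (10 mM HEPES, pH 7.4, 2.5 mM CaCl₂) for 30 min at room temperature in the dark. Early and late apoptotic fractions gated by flow cytometry.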

HCT-116 [13] = test: Induction of apoptosis in human HCT116 cells assessed as late apoptotic cells at 10 uM after 24 hrs by annexin V-FITC/propidium iodide staining-based flow cytometric method (reference value: 2.77%); format: functional
HCT-116 [14] = test: Induction of apoptosis in human HCT116 cells assessed as viable cells at 10 uM after 24 hrs by annexin V-FITC/propidium iodide staining-based flow cytometric method (reference value: 93.48%); format: functional; details: HCT-116, 24 h, read-out: Activity; procedure, shortened: as §3
HCT-116 [15] = test: Induction of apoptosis in human HCT116 cells assessed as late apoptotic cells at 12.5 uM after 24 hrs by annexin V-FITC/propidium iodide staining-based flow cytometric method (reference value: 2.77%); format: functional
HCT-116 [16] = test: Induction of apoptosis in human HCT116 cells assessed as viable cells at 12.5 uM after 24 hrs by annexin V-FITC/propidium iodide staining-based flow cytometric method (reference value: 93.48%); format: functional; details: HCT-116, 24 h, read-out: Activity; procedure, shortened: as §3
HCT-116 [17] = test: Induction of apoptosis in human HCT116 cells assessed as late apoptotic cells at 7.5 uM after 48 hrs by annexin V-FITC/propidium iodide staining-based flow cytometric method (reference value: 1.06%); format: functional
HCT-116 [18] = test: Induction of apoptosis in human HCT116 cells assessed as early apoptotic cells at 10 uM after 48 hrs by annexin V-FITC/propidium iodide staining-based flow cytometric method (reference value: 1.6%); format: functional
HCT-116 [19] = test: Induction of apoptosis in human HCT116 cells assessed as necrotic cells at 10 uM after 48 hrs by annexin V-FITC/propidium iodide staining-based flow cytometric method (reference value: 2.29%); format: functional
HCT-116 [20] = test: Induction of apoptosis in human HCT116 cells assessed as viable cells at 10 uM after 48 hrs by annexin V-FITC/propidium iodide staining-based flow cytometric method (reference value: 95.05%); format: functional; details: HCT-116, 48 h, read-out: Activity; procedure, shortened: as §3
HCT-116 [21] = test: Induction of apoptosis in human HCT116 cells assessed as necrotic cells at 12.5 uM after 48 hrs by annexin V-FITC/propidium iodide staining-based flow cytometric method (reference value: 2.29%); format: functional; procedure, shortened: as §3
HCT-116 [22] = test: Induction of apoptosis in human HCT116 cells assessed as increase in cleaved caspase-3 level after 24 hrs by Western blot method; format: functional, cell-based
Procedure, shortened: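 Treated HCT116 were lysed on ice in RIPA buffer with 1% protease inhibitor cocktail and spun 13000 g, 20 min, 4 °C. Protein was quantified by BCA. Equal protein was run on SDS-PAGE, blotted to PVDF, probed with primary and HRP secondary antibodies, and detected by enhanced chemiluminescence.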

[23] = target: E3 ubiquitin-protein ligase Mdm2 (Homo sapiens) (UniProt Q00987); test: Inhibition of MDM2-mediated p53 degradation in human HCT116 cells assessed as increase in MDM2 levels at 7.5 to 12.5 uM after 24 hrs by Western blot method; format: cell-based
Procedure, shortened: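 Treated HCT116 cells lysed on ice in RIPA buffer with 1% protease inhibitor cocktail. Lysates cleared at 13000 g for 20 min at 4 °C and protein measured by BCA. Equal protein amounts run on SDS-PAGE, transferred to PVDF and probed with primary then HRP secondary antibodies. Bands detected by enhanced chemiluminescence; 24 h treatment.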

A2780S [24] = test: Antiproliferative activity against human A2780S cells at 15 uM after 48 hrs by MTT assay relative to control; format: functional; procedure, shortened: as §1

Chain of E3 ubiquitin-protein ligase Mdm2 (Homo sapiens) (Q00987 whole entry, looked up): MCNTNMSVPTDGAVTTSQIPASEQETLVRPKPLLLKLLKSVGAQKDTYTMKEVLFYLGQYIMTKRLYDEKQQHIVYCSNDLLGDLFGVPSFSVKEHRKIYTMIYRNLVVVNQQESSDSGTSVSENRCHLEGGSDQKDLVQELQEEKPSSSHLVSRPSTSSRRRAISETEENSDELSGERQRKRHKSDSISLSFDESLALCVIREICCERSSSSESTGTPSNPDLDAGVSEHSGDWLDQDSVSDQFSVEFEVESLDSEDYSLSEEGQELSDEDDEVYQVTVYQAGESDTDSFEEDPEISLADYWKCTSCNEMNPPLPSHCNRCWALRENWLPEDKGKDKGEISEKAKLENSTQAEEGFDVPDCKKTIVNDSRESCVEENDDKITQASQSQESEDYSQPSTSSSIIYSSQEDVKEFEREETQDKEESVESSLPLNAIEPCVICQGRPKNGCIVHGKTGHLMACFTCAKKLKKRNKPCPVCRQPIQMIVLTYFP

In the case of `C[C@@H]1Oc2ccc3ccccc3c2[C@@H]2[C@@H]1C=C(C=O)[C@@H](C)[C@]21C(=O)Nc2ccccc21`, the pIC50 (A2780S [1]) was 5.10, the pIC50 (NCI-H1299) was under 4.52 and the pIC50 (BGC-823) was under 4.52. It also gave a pIC50 (CT26) of 5.02, a pIC50 (HCT-116 [2]) of 5.07 and an Activity (HCT-116 [3]) of 46.1%. For the same compound, the Activity (HCT-116 [4]) was 49.85%, the Activity (HCT-116 [5]) was 26.41% and the Activity (HCT-116 [6]) was 82.32%. For the same compound, the Activity (HCT-116 [7]) was “Active”, the Activity (HCT-116 [8]) was “Active” and the Activity (HCT-116 [9]) was 37.03%. It also gave an Activity (HCT-116 [10]) of 32.93%, an Activity (HCT-116 [11]) of 4.71% and a viability at 7.5 µM (HCT-116 [12]) of 89.9%. For the same compound, the Activity (HCT-116 [13]) was 10.13%, the viability at 10 µM (HCT-116 [14]) was 76.1% and the Activity (HCT-116 [15]) was 17.98%. For the same compound, the viability at 12.5 µM (HCT-116 [16]) was 46.6%, the Activity (HCT-116 [17]) was 2.09% and the Activity (HCT-116 [18]) was 27.48%. The Activity (HCT-116 [19]) was 2.82%, the viability at 10 µM (HCT-116 [20]) was 61.5% and the Activity (HCT-116 [21]) was 5.28%. For the same compound, the Activity (HCT-116 [22]) was “Dose-dependent effect”, the inhibition [23] was “Active” and the inhibition at 15 µM (A2780S [24]) was 61.7 to 72.4%.
